# Bioassay records from PubChem.
# Most compounds without a hit are left out; they make up all but 2.9% or so of the library.
# Beta2AR agonist = agonists of human beta-2 adrenergic receptor inducing internalization | P07550 | Am2.2-beta2AR cells, FAP receptor internalization, flow cytometry | response, % (no concentration beside the values) | 340,000 tested, 0.43% active | AID 504454;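 active = response above a set limit, near 3 SD of response in nonfluorescent compounds, cut at about 42% in these data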
# Dynein cargo inh = blocks dynein driven cargo transport along microtubules | 3617.4 mouse cells, GR-EGFP nuclear translocation imaging; test concentration mostly 20 µM; stimulated with dexamethasone, 1 µM; stronger effect = lower value | z-score, hits read low | 220,000 tested, 0.47% active | AID 1381;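 active = plate z-score of nuclear minus cytoplasmic receptor signal below a set negative limit, without overly bright fluorescence or cell loss, cut at about -3.5 in these data, passing the limit was not always enough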;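 also: z-score of nuclear minus cytoplasmic ring GR-EGFP intensity difference per well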
#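 Buffer or medium: tetracycline-free induction medium containing charcoal-stripped FBS / Reagent: dexamethasone agonist, 1.0 µM final, for 30 min / Technique: automated 10x imaging of fixed Hoechst-stained cells / Times: induction 48 h, compound 1 h, agonist 30 min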
# ATG4B inhibitor = inhibitors of human ATG4B cysteine protease; ATG4B cleavage of LC3-PLA2, NBD-HPC fluorescence, 1 h; inhibition, % at 8.33 µM; 340,000 tested, 0.51% active; AID 504462; in the data active = inhibition above about 40%
# MEKK2 mut-MEK5 = signal of MEK5 binding to mutant human MEKK2 PB1 domain; percent response, % at 10 µM; 290,000 tested, 0.35% active; bead flow cytometry, Alexa488-MEK5 binding to MEKK2 mutant; AID 1530; in the data active = percent response above about 24%, passing the limit was not always enough
# MEKK3 PB1 HTS = raises or lowers MEK5 binding to the human MEKK3 PB1 domain. AID 1529. binding response (% of control), % at 10 µM. bead-based flow cytometry, Alexa488-MEK5 binding to MEKK3; actives lie on both sides; 0 = blocked by unlabeled MEK5, 100 = vehicle. 290,000 tested, 1.4% active;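 active = binding response more than 3 SD above or below the average of its plate-row segment, actives on both sides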;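 also: Alexa488 bead fluorescence after subtracting the streptavidin-only scavenger bead signal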
# Target sequence (Q99759 whole entry, looked up, the tested form may be a part): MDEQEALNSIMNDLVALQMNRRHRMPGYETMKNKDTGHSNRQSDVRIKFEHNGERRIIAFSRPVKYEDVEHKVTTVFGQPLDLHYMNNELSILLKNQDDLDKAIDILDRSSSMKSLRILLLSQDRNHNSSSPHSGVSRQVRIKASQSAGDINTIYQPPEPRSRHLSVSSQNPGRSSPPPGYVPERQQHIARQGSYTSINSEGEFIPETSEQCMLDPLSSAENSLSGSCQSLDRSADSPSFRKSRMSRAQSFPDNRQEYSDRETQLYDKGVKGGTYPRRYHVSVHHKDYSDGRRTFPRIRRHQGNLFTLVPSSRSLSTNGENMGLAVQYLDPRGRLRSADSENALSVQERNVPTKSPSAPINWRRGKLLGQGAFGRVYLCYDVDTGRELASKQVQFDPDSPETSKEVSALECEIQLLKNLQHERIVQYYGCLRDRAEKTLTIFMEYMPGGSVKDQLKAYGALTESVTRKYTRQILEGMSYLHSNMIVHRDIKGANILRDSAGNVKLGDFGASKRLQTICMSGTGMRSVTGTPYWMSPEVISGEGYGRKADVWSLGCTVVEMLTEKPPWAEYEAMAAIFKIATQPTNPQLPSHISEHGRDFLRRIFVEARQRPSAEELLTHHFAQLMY
# MEKK2wt PB1 HTS = raises or lowers MEK5 binding to wildtype human MEKK2 PB1 domain. bead flow cytometry, Alexa488-MEK5 binding to MEKK2 WT; actives lie on both sides. binding response (% of control), % at 10 µM. 290,000 tested, 1.1% active. AID 1531; in the data active = binding response below about 67% or above about 130%
# MEKK2wt confirm = raises or lowers MEK5 binding to wildtype human MEKK2, retest. shares compounds with MEKK3 PB1 HTS. bead flow cytometry, Alexa488-MEK5 binding to MEKK2 WT; actives lie on both sides. binding response (% of control), % at 10 µM. 5,900 tested, 2.4% active. AID 1892; in the data active = binding response below about 16% or above about 210%; inactive = in between
# MEKK2mut confirm = signal of MEK5 binding to mutant human MEKK2, retest | shares compounds with MEKK3 PB1 HTS | bead flow cytometry, Alexa488-MEK5 binding to MEKK2 mutant | percent response, % at 10 µM | 5,900 tested, 2% active; in the data active = percent response mostly above about 71%, no sharp cut-off; inactive = mostly below about 38%;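 also: higher means compound restores mutant binding toward wildtype level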
# MEKK3-MEK5 inh = MEKK3-MEK5 PB1 inhibition, single concentration confirmation. shares compounds with MEKK3 PB1 HTS. binding response (% of control), % at 10 µM. 5,900 tested, 1.8% active. bead flow cytometry, Alexa488-MEK5 binding to MEKK3; stronger effect = lower value;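 active = binding response below 72% of control, or above a set upper limit, though filed actives all read lower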;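 also: 100% = DMSO only wells and 0% = binding blocked by excess unlabeled MEK5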
# Numbers without * were called inactive; . = no result given; [ ] = dose if it differs, or a comment.
SMILES,Beta2AR agonist,Dynein cargo inh,ATG4B inhibitor,MEKK2 mut-MEK5,MEKK3 PB1 HTS,MEKK2wt PB1 HTS,MEKK2wt confirm,MEKK2mut confirm,MEKK3-MEK5 inh
Cc1ccc2nc(-c3ccc(NC(=O)CN4CCN(c5ccccn5)CC4)cc3)sc2c1,-3.0,-0.91,-0.7,27.0,130.0*,121.0,96.0,-2.0,103.0
CCCCCNCc1ccc(Cl)cc1,1.9,0.487,-8.9,0.0,100.0,103.0,.,.,.
O=C(/C=C/c1ccccc1)NC1CCS(=O)(=O)C1 (stereo unspecified),-0.2,0.731,-5.5,0.0,72.0*[inhibitor],95.0,99.0,-5.0,102.0
C=CCOc1nc2c(c(=O)n(C)c(=O)n2C)n1Cc1c(Cl)cccc1Cl,7.8,1.59,-14.7,-6.0,81.0*[inhibitor],89.0,100.0,-4.0,104.0
Cc1ccccc1NC(=O)C1(NC(=O)c2cccc(N3C(=O)CSC3c3ccccc3)c2)CCCCC1 (stereo unspecified),-6.5,0.411,-15.7,6.0,122.0*,103.0,103.0,1.0,101.0
O=C1c2ccccc2C(=O)N1CC(O)Cn1nnc2ccccc21 (stereo unspecified),2.5,-0.713,-5.6,-4.0,99.0,96.0,.,.,.
Cc1ccc(S(=O)(=O)N2CCOCC2)cc1NC(=O)CSc1nnc2cc(C)c3ccccc3n12,5.6,0.00247,-11.6,4.0,141.0*,107.0,98.0,-5.0,95.0
O=C(O)CC1(c2ccc(F)cc2)C2CC3CC(C2)CC1C3 (stereo unspecified),14.7,.,4.4,12.0,111.0,112.0,.,.,.
Cc1oc2ccc(O)cc2c1C(=O)OC(C)C,3.8,-0.164,-25.2,4.0,80.0*[inhibitor],107.0,97.0,-3.0,100.0
CN(C)CCN(C(=O)c1ccc(S(=O)(=O)N2CCCC2)cc1)c1nc2ccc(Br)cc2s1,16.1,.,-13.9,18.0,107.0,138.0*,177.0,50.0,109.0
CCOc1ccccc1N1CCN(C(=S)NCc2ccco2)CC1,-6.2,-0.211,3.9,-1.0,64.0*[inhibitor],92.0,107.0,5.0,107.0
CN(Cc1ccccc1F)C(=O)CN1C(=O)NC2(CCc3ccccc32)C1=O (stereo unspecified),5.4,.,2.2,.,.,.,.,.,.
O=C1/C(=C/c2ccc([N+](=O)[O-])cc2)C=C(c2ccccc2)N1c1ccccc1,4.6,-0.338,-9.8,-4.0,90.0,83.0,.,.,.
C/C(=N\NC(=O)c1n[nH]c2c1CCC2)c1ccco1,-6.1,0.0294,1.5,-15.0,94.0,102.0,.,.,.
CC1(C)Cc2c(cnn2-c2ccc(F)cc2)C(NC(=O)C2=NNC(=O)CC2)C1 (stereo unspecified),0.3,.,-2.6,-1.0,103.0,103.0,.,.,.
Cc1ccc(S(=O)(=O)N2[C@@H](c3cccc(Cl)c3)C(C(=O)O)=CC[C@H]2c2ccc(C(C)C)cc2)cc1,-3.7,.,26.5,.,.,.,.,.,.
CS(=O)(=O)N1CCc2cc(C(=O)N3CCN(c4ccccc4)CC3)ccc21,3.6,.,-8.7,7.0,102.0,107.0,.,.,.
Cc1ccc(NC(=O)c2snc3ccc(Cl)cc23)cc1C,1.6,0.0196,-11.9,-1.0,131.0*,102.0,100.0,-3.0,98.0
CCOC(=O)C1=C(C)NC(=O)NC1c1ccc(OCC(=O)Nc2ccccc2)c(OC)c1 (stereo unspecified),-0.8,-1.01,-7.7,0.0,102.0,105.0,.,.,.
O=C(Nc1ccc(N2CCCCC2)cc1)c1cncc(Br)c1,14.8,-0.0669,0.0,1.0,99.0,38.0*[inhibitor],97.0,-4.0,99.0
Cc1cccnc1Oc1ncccc1N,-8.3,.,-4.0,.,.,.,.,.,.
O=C(NC1CCCC1)c1cc(COc2ccc3ncccc3c2)on1,-7.4,0.0677,-8.0,6.0,100.0,100.0,.,.,.
O=C(CSc1n[nH]c(=O)n1Cc1ccco1)c1ccc(F)cc1,1.9,-0.181,-3.1,28.0,131.0*,133.0,108.0,6.0,104.0
O=C1CCC([N+](=O)[O-])C(c2ccc(Br)cc2)N1 (stereo unspecified),-3.7,-0.0859,-5.5,1.0,133.0*,105.0,95.0,-6.0,101.0
CCCCC1(CC(=O)OC)C(=O)N(c2ccccc2)N(c2ccccc2)C1=O,1.8,0.312,0.1,2.0,138.0*,107.0,102.0,-6.0,103.0
SMILES,Beta2AR agonist,Dynein cargo inh,ATG4B inhibitor,MEKK2 mut-MEK5,MEKK3 PB1 HTS,MEKK2wt PB1 HTS,MEKK2wt confirm,MEKK2mut confirm,MEKK3-MEK5 inh
N#Cc1cccn1-c1nccc(-c2cccs2)n1,5.5,-0.391,6.9,7.0,149.0*,131.0,93.0,-6.0,91.0
CCOC(=O)C(CCCOc1ccccc1)C(=O)OCC,9.0,0.435,-13.4,-35.0,43.0*[inhibitor],65.0,96.0,-5.0,101.0
O=C1c2ccccc2S(=O)(=O)c2cc(N3CCOCC3)ccc21,-1.5,.,8.8,-5.0,82.0*[inhibitor],88.0,98.0,-7.0,99.0
Nc1cc(S(=O)(=O)C(F)(F)F)ccc1C(=O)O,-1.5,-0.437,8.1,0.0,103.0,102.0,.,.,.
Cc1ccc(OC(=O)CCC(=O)NC(C)c2ccccc2)cc1 (stereo unspecified),13.3,-0.246,0.8,-2.0,97.0,96.0,.,.,.
O=C(Cn1cc(C(F)(F)F)cc(Cl)c1=O)NCCc1ccccc1,4.2,0.556,-2.2,0.0,135.0*,108.0,103.0,2.0,102.0
CCOC(=O)N1CCN(C(=O)c2ccc(NS(=O)(=O)c3ccc4[nH]c(=O)[nH]c4c3)cc2)CC1,-4.0,.,-3.5,.,.,.,.,.,.
